Measurements pooled from the literature.
Compare with care: the assays were run in different laboratories.

Nc1nc(-c2cc(F)cc(NC(=O)Nc3cc(F)cc(-c4c[nH]c(N)n4)c3)c2)c[nH]1  compound remaining (metabolic stability; human, liver microsomes; 5 µM, 1 h, pH 7.4): > 80%
CCCC(=O)Nc1cccc(NC(=O)c2ccccc2Br)c1  compound remaining (chemical stability; mouse, plasma; 5 µM, 5 h, pH 7.4): 2%
N=C(N)c1ccc(OCCCCCOc2ccc(C(=N)N)cc2)cc1  IC50 (L6; cell growth or viability, resazurin; 70 h): 7.6 µM
Nc1nc(-c2ccc(NC(=O)Nc3ccc(-c4c[nH]c(N)n4)c(F)c3)cc2F)c[nH]1  compound remaining (metabolic stability; human, liver microsomes; 5 µM, 1 h, pH 7.4): > 80%
CC(=O)c1ccc2c(c1)N(CCCN(C)C)c1ccccc1S2  CC50 (CEM-SS; cell growth or viability, XTT; 6 days): 18 µM
O=C(CCCO)N1N=C(c2c(-c3ccc(Cl)cc3)c3ccccc3[nH]c2=O)CC1c1ccc(Cl)cc1 (stereo not drawn)  compound remaining (metabolic stability; human, liver microsomes; 1 µM, 10 min, pH 7.4): 52%
O=[N+]([O-])c1ccc(-c2nc3cccc(O)c3[nH]2)o1  CC50 (CEM-SS; cell growth or viability, resazurin; 72 h): 90 µM
Oc1c(-n2ccnn2)cnn1-c1cc(N2CCOCC2)ncn1  clearance (female monkey, plasma; intravenous, 1 mg/kg): 11.7 mL/min/kg
COc1cccc2c1C(=O)c1c(O)c3c(c(O)c1C2=O)C[C@@](O)(C(=O)CO)C[C@@H]3O[C@H]1C[C@H](N)[C@H](O)[C@H](C)O1  IC50 (COLO 205; cell growth or viability, MTT; 48 h): 0.5 µM
Nc1ccn([C@@H]2CS[C@H](CO)O2)c(=O)n1  CC50 (HepG2.2.15; cell growth or viability, MTT; 6 days): > 1000 µM
C=C(C)[C@H](CC=C(C)C)Cc1c(O)cc(O)c2c1O[C@H](c1ccccc1O)CC2=O  IC50 (COLO 205; cell growth or viability, MTT; 48 h): 28.1 µM
CCC(=O)C[C@H](O)C[C@@H](C)C[C@H](NC(=O)[C@@H]1C[C@H](C)CN1C(=O)/C=C/[C@@H](C)CC)C(=O)N[C@H](C(=O)NC(C)(C)C(=O)N[C@@H](CC(C)C)C(=O)N[C@@H](CC(C)C)C(=O)NC(C)(C)C(=O)NC(C)(C)C(=O)NCCC(=O)N[C@@H](C)CN(C)C)[C@H](O)C(C)C  IC50 (L6; cell growth or viability, resazurin; 68 h): 0.259 µM
